Laboratory results taken from ChEMBL document CHEMBL1143595, “Synthesis and activity of substituted anthraquinones against a human filarial parasite, Brugia malayi” (2005).

Columns and labels:
Brugia malayi [1] = assay: Antifilarial activity against Brugia malayi (female) at 5 ppm in the first 5 days (100% mortality); format: functional; conditions: 120 h
Brugia malayi [2] = assay: Antifilarial activity against Brugia malayi (male) at 5 ppm in the first 5 days (100% mortality); format: functional; conditions: 120 h
Brugia malayi [3] = assay: Compound causing 100% mortality of Brugia malayi female adult worms at 12.5 ppm concentration; format: functional
In short: (§1)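 Dose-response on adult female B. malayi in RPMI 1640 with penicillin/streptomycin. Concentrations ranged from 50 to 3.12 ppm, with compounds delivered in DMSO; solvent controls received 2% DMSO. Movement and mortality were monitored daily. Read-out was days to 100% worm mortality at each concentration.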

Brugia malayi [4] = assay: Compound causing 100% mortality of Brugia malayi female adult worms at 3.125 ppm concentration; no mortality; format: functional, organism-based; in short: as §1
Brugia malayi [5] = assay: Compound causing 100% mortality of Brugia malayi female adult worms at 50 ppm concentration; format: functional; in short: as §1
Brugia malayi [6] = assay: Compound causing 100% mortality of Brugia malayi female adult worms at 25 ppm concentration; format: functional; in short: as §1
Brugia malayi [7] = assay: Compound causing 100% mortality of Brugia malayi female adult worms at 6.25 ppm concentration; format: functional; in short: as §1
Brugia malayi [8] = assay: Antifilarial activity against Brugia malayi (female) at 5 ppm in the first 5 days (100% mortality); NM=No Mortality; format: functional, organism-based
Brugia malayi [9] = assay: Compound causing 100% mortality of Brugia malayi female adult worms at 3.125 ppm concentration; format: functional; in short: as §1
Brugia malayi [10] = assay: Antifilarial activity of anthraquinone against Brugia malayi (female) at 5 ppm in the first 5 days (100% mortality); format: functional; conditions: 120 h

Question: Which mortality at 5 ppm (Brugia malayi [1]) does the source give for `COc1c(C)cc2c(c1OC)C(=O)c1ccccc1C2=O` here?
Answer: Its mortality at 5 ppm is 11%.

Question: Which results are given for `O=C1c2cc(O)c(O)c(O)c2C(=O)c2cccc(O)c21`?
Answer: mortality at 5 ppm (Brugia malayi [1]): 5%; mortality at 5 ppm (Brugia malayi [2]): 6%

Question: Which results are given for `Cc1cc2c(c(O)c1O)C(=O)c1c(O)cccc1C2=O`?
Answer: mortality at 5 ppm (Brugia malayi [1]): 5%; Mortality (Brugia malayi [3]): 4 days; Mortality (Brugia malayi [4]): no mortality; mortality at 5 ppm (Brugia malayi [2]): 5%; Mortality (Brugia malayi [5]): 2 days; Mortality (Brugia malayi [6]): 3 days; Mortality (Brugia malayi [7]): 5 days

Question: Which mortality at 5 ppm (Brugia malayi [1]) does the source give for `O=C1c2ccccc2C(=O)c2c(O)ccc(O)c21` [QUINIZARIN] here?
Answer: Its mortality at 5 ppm is 10%.

Question: With `COc1c(C)cc2c(c1O)C(=O)c1ccccc1C2=O` as the compound, how does the Mortality (Brugia malayi [8]) read?
Answer: Its Mortality is “No mortality”.

Question: Which results are given for `CCCSc1ccc2[nH]c(NC(=O)OC)nc2c1` [ALBENDAZOLE]?
Answer: mortality at 5 ppm (Brugia malayi [1]): 16%; mortality at 5 ppm (Brugia malayi [2]): 9%

Question: `COc1c(C)cc2c(c1O)C(=O)c1c(O)cccc1C2=O` was tested. Which Mortality (Brugia malayi [8]) did it give?
Answer: Its Mortality is “No mortality”.

Question: What about the Mortality (Brugia malayi [3]) of the same compound?
Answer: The Mortality was 4 days.

Question: What about the Mortality (Brugia malayi [4]) of the same compound?
Answer: Its Mortality is “no mortality”.

Question: What about the Mortality (Brugia malayi [5]) of the same compound?
Answer: Its Mortality is 1 days.

Question: And the Mortality (Brugia malayi [6])?
Answer: Its Mortality is 2 days.

Question: And the Mortality (Brugia malayi [7])?
Answer: Its Mortality is 8 days.

Question: For `O=C1c2cc(O)c(O)cc2C(=O)c2c(O)cccc21`, which mortality at 5 ppm (Brugia malayi [1]) is on record?
Answer: Its mortality at 5 ppm is 5%.

Question: How did the mortality at 5 ppm (Brugia malayi [1]) turn out when `O=C1c2ccccc2C(=O)c2c1ccc(O)c2O` [ATHRAQUINONES A] was run?
Answer: Its mortality at 5 ppm is 5%.

Question: What does the source list for `Cc1cc2c(c(O)c1O)C(=O)c1ccccc1C2=O`?
Answer: mortality at 5 ppm (Brugia malayi [1]): 5%; Mortality (Brugia malayi [3]): 4 days; Mortality (Brugia malayi [9]): 6 days; mortality at 5 ppm (Brugia malayi [2]): 6%; Mortality (Brugia malayi [5]): 1 days; Mortality (Brugia malayi [6]): 3 days; Mortality (Brugia malayi [7]): 5 days

Question: Which mortality at 5 ppm (Brugia malayi [1]) does the source give for `COc1cccc2c1C(=O)c1c(cc(C)c(OC)c1O)C2=O` here?
Answer: The mortality at 5 ppm was 7%.

Question: With `O=C1c2cc(O)cc(O)c2C(=O)c2cccc(O)c21` as the compound, how does the mortality at 5 ppm (Brugia malayi [1]) read?
Answer: The mortality at 5 ppm was 7%.

Question: For `COc1cc2c(c(C)c1OC)C(=O)c1c(O)cccc1C2=O`, which mortality at 5 ppm (Brugia malayi [1]) is on record?
Answer: The mortality at 5 ppm was 9%.

Question: How did the mortality at 5 ppm (Brugia malayi [1]) turn out when `O=C1c2cccc(O)c2C(=O)c2c(O)ccc(O)c21` was run?
Answer: The mortality at 5 ppm was 9%.

Question: For `O=C1c2ccc(O)c(O)c2C(=O)c2cccc(O)c21`, which mortality at 5 ppm (Brugia malayi [1]) is on record?
Answer: The mortality at 5 ppm was 9%.

Question: How did the Mortality (Brugia malayi [8]) turn out when `O=C1c2ccccc2C(=O)c2c(O)cc(O)cc21` was run?
Answer: The Mortality was “No mortality”.

Question: `Cc1c(O)c(O)cc2c1C(=O)c1ccccc1C2=O` was tested. Which mortality at 5 ppm (Brugia malayi [10]) did it give?
Answer: Its mortality at 5 ppm is 7%.

Question: For `O=C1c2cccc(O)c2C(=O)c2c1ccc(O)c2O`, which mortality at 5 ppm (Brugia malayi [1]) is on record?
Answer: Its mortality at 5 ppm is 14%.

Question: Which results are given for `O=C1c2ccccc2C(=O)c2c1cc(O)c(O)c2O`?
Answer: mortality at 5 ppm (Brugia malayi [1]): 5%; Mortality (Brugia malayi [3]): 4 days; Mortality (Brugia malayi [9]): 5 days; Mortality (Brugia malayi [5]): 2 days; Mortality (Brugia malayi [6]): 4 days; Mortality (Brugia malayi [7]): 5 days

Question: How did the mortality at 5 ppm (Brugia malayi [1]) turn out when `Cc1c(O)c(O)cc2c1C(=O)c1c(O)cccc1C2=O` was run?
Answer: The mortality at 5 ppm was 3%.

Question: And the mortality at 5 ppm (Brugia malayi [2])?
Answer: The mortality at 5 ppm was 5%.
